In publication PMC3680370 (Journal of medicinal chemistry, 2012):

What was measured:
[1] = Stability of NO-chimera in neutral phosphate buffer; format: physicochemical; details: for stability in phosphate buffer: phosphate buffer 100 mM, pH 7.4, room temperature, HPLC-UV or LC-MS
Outline: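 NO-chimeras were incubated in 100 mM phosphate buffer, pH 7.4, at room temperature in the HPLC autosampler. Aliquots were injected repeatedly, at intervals set by each compound's stability (about 7 or 67 min). Analysis used reverse-phase C18 HPLC with UV at 254 nm and a water/methanol vs acetonitrile gradient with 0.1% formic acid. Percent remaining was the parent:internal-standard peak-area ratio over the time-zero value.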

[2] = test system: primary cortical cultures; format: cell-based, rat; details: drug 50 μM; for effect of GABAA blockade by picrotoxin on neuroprotection: picrotoxin 100 μM added 1 h before glutamate 100 μM, MTT at 24 h
Outline: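 Cortical neurons from E17 Sprague Dawley rat embryos, plated at 3×10^5 cells/cm2 on poly-L-lysine and switched to serum-free neurobasal/B27 at 24 h, were used at 10–11 DIV. Picrotoxin 100 μM was given 1 h before glutamate 100 μM, or omitted in a parallel run. Test compound or muscimol (50 μM final) followed 1 h after glutamate. MTT survival at 24 h was normalised to vehicle controls; mean ± SEM, n=6.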

[3] = Brain bioavailability by LC-MS/MS; format: in vivo; details: mice, 20 min after i.p. administration; for MZ metabolite in the brain after NO-chimera administration: metabolite 22a from 32a, 26 from 28
Outline: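 Male C57BL/6 mice (8–10 weeks, 20–25 g) got one i.p. dose of 4.5 μmol/kg, equimolar with the parent methylthiazole, at 0.1 ml/25 g; four mice per drug. Brains were taken 20 min post-dose and extracted with cold acetonitrile/MeOH (1:1) plus internal standard. After homogenising, 4°C centrifugation and re-extraction, extracts were cleared at −20°C and dried under N2. Analytes were measured by C18 HPLC (formic acid gradient).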

[4] = test system: rats with cognitive deficits in the cholinergic systems of the basal forebrain; details: cited from earlier work
[5] = test system: primary cortical cultured neurons; experiment: Transient OGD followed by reoxygenation in primary neuronal cultures; format: cell-based, rat; details: for neuroprotection against OGD: primary neurons, 50 μM
Outline: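 Cortical neurons came from E17 Sprague Dawley rat embryos. They were plated at 3×10^5 cells/cm2 on poly-L-lysine, then kept in serum-free neurobasal/B27 medium. On day 8–10, cultures had 2 h OGD at 37°C (95% N2/5% CO2) in deoxygenated, glucose-free HEPES-buffered salt solution, pH 7.4. They then had 24 h normoxic reoxygenation in fresh medium. Test compound (50 μM) was present throughout. Viability was read by MTT, death by LDH.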

[6] = test system: rat primary cortical neurons; experiment: NMDA induced cytotoxicity in primary neurons; format: cell-based; details: NMDA 100 μM; compounds 50 μM
rabbits = details: cited from earlier work
SH-SY5Y cell cultures = experiment: Excitotoxic insults; format: cell-based, human; details: excitotoxic insults including glutamate, NMDA, OGD; data not shown

Cc1ncsc1C(OC(=O)C1(CO[N+](=O)[O-])CC1)c1ccccc1 (centres unmarked) [compound 36, [1-[(nitrooxy)methyl]cyclopropanecarboxyl]-[(4-methyl-5-thiazolyl)phenylmethyl] ester]
half-life ([1]; phosphate buffer, pH 7.4): ~30 min

Cc1ncsc1C(NC(=O)C1(CO[N+](=O)[O-])CC1)c1ccccc1 (centres unmarked) [compound 44, N-[(4-methyl-5-thiazolyl)phenylmethyl]-1-[(nitrooxy)methyl]cyclopropanecarboxamide]
stability in phosphate buffer [1]: stable

Cc1ncsc1C(OCCOCCO)c1ccccc1 (centres unmarked) [compound 41, [2-[(4-methyl-5-thiazolyl)phenylmethoxy]ethoxy]ethanol]
effect of GABAA blockade by picrotoxin on neuroprotection [2]: intermediate neuroprotective mechanisms

Cc1ncsc1C(CO[N+](=O)[O-])n1cc(-c2cccnc2)nn1 (stereo not drawn) [compound 28, β-(4-methyl-5-thiazolyl)-[4-(3-pyridinyl)-1H-1,2,3-Triazole-1-ethane]-1-nitrate]
stability in phosphate buffer [1]: stability over 5 days at room temperature | MZ metabolite in the brain after NO-chimera administration [3]: readily detected

Cc1ncsc1C(CO[N+](=O)[O-])c1ccccc1 (stereo not drawn) [32a, β-phenyl-(4-methyl-5-thiazolyl)ethane-1-nitrate]
brain bioavailability of NO-chimera [3]: good brain bioavailability | MZ metabolite in the brain after NO-chimera administration [3]: observed in the brain

Cc1ncsc1CCO[N+](=O)[O-] [compound 1]
learning and memory [4]: significantly improved learning and memory

Cc1ncsc1C(CO)n1cc(-c2cccnc2)nn1 (stereo not drawn) [compound 26, [1-[β-(4-Methyl-5-thiazolyl)ethanol]-4-(3-pyridinyl)]-1H-1,2,3-triazole]
effect of GABAA blockade by picrotoxin on neuroprotection [2]: intermediate neuroprotective mechanisms

Cc1ncsc1C(Cc1ccccc1)O[N+](=O)[O-] (stereo not drawn) [compound 33, α-(Phenylmethyl)-(4-methyl-5-thiazolyl)methanenitrate]
stability in phosphate buffer [1]: stability over 5 days at room temperature

4-Butyl-1-[(4-methyl-5-thiazolyl)phenylmethyl]-1H-1,2,3-triazole [5a]
% normalized to CMZ after OGD ([5]; test compounds 50 μM during 2-hour OGD and 24-hour reoxygenation, MTT assay at 24 h normalized to vehicle (0% survival) and CMZ (100% survival), mean ± SEM (n=6)): 26.8 ± 5.2%

Cc1ncsc1C(c1ccccc1)n1cc(-c2cncc(O)c2)nn1 (centres unmarked) [compound 16, 5-[1-[(4-Methyl-5-thiazolyl)phenylmethyl]-1H-1,2,3-triazol-4-yl]-3-pyridinol]
neuroprotection against OGD [5]: retained neuroprotective efficacy comparable to CMZ

Cc1ncsc1C(OCCOCCO[N+](=O)[O-])c1ccccc1 (centres unmarked) [compound 40, 1-nitrooxy-2-[2-[(4-methyl-5-thiazolyl)phenylmethoxy]ethoxy]ethane]
stability in phosphate buffer [1]: stability over 5 days at room temperature

Cc1ncsc1C(c1ccccc1)n1cc(-c2cccnc2)nn1 (centres unmarked) [5d, 3-[1-[(4-methyl-5-thiazolyl)phenylmethyl]-1H-1,2,3-triazol-4-yl]pyridine]
neuroprotection against OGD [5]: excellent neuroprotectant | neuroprotection against NMDA induced cytotoxicity [6]: excellent neuroprotectant

Cc1ncsc1CCO [HMZ, 5-(2-hydroxyethyl)-4-methylthiazole]
anticonvulsant activity (rabbits): anticonvulsant agent

Cc1ncsc1C(CO[N+](=O)[O-])n1nncc1-c1cccnc1 (stereo not drawn) [compound 29, β-(4-methyl-5-thiazolyl)-[5-(3-pyridinyl)-1H-1,2,3-Triazole-1-ethane]-1-nitrate]
stability in phosphate buffer [1]: stability over 5 days at room temperature

Cc1ncsc1CCCl [CMZ, clomethiazole, reference compound]
neuroprotection in SH-SY5Y cells (SH-SY5Y cell cultures): did not produce robust and reproducible neuroprotection | neuroprotection against NMDA induced cytotoxicity [6]: inhibited reproducibly

NCc1cc(O)no1 [muscimol, Muscimol, reference compound]
neuroprotection against glutamate toxicity ([2]; glutamate 100 μM, 24 h, MTT): effective neuroprotection | effect of GABAA blockade by picrotoxin on neuroprotection [2]: lost and reversed

Cc1ncsc1C(NC(=O)OCCCCO[N+](=O)[O-])c1ccccc1 (centres unmarked) [compound 43, N-[(4-Methyl-5-thiazolyl)phenylmethyl]-[4-(nitrooxy)butyl] carbamate]
stability in phosphate buffer [1]: stable

Cc1ncsc1C(CO)c1ccccc1 (stereo not drawn) [22a, β-phenyl-4-methyl-5-thiazoleethanol]
effect of GABAA blockade by picrotoxin on neuroprotection [2]: mirrored that by muscimol
